Data published in article PMC4846470 (Psychopharmacology, 2016).
pEC50, pKi: −log10 of the molar value. “Also recorded” adds a separate entry of the source.

What was measured:
[1] = target: human recombinant CB1 receptors (Homo sapiens, UniProt P21554); assay: Radioligand binding to human recombinant CB1 receptors in CHO cell membranes
[2] = test system: Male ND4 Swiss–Webster mice; assay: Locomotor activity; format: in vivo; details: for Time of peak (maximal) locomotor depression after injection: active doses
[3] = target: human CB1 cannabinoid receptors (Homo sapiens, UniProt P21554); assay: Gi agonist effect: cAMP functional assay in CHO cells expressing CB1; format: cell-based; details: for Emax: CHO, read-out: Maximum Effect (%)
[4] = test system: Male Sprague-Dawley rats; assay: Drug discrimination in rats trained to discriminate Δ^9-THC; format: in vivo; details: for Effect on rate of responding: cannabinoids at doses which substituted; for Substitution for the discriminative stimulus effects of Δ^9-THC: full substitution defined as ≥80% drug-appropriate responding
How it was run: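 Vehicle: ethanol/Cremophor EL/0.9% saline 1:1:18. In tests both levers paid and data ran to first reinforcer or 20 min. Six rats per compound got all doses. Pretreatment was at locomotor peak-depression time. Rate was responses/time to first reinforcer.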

human recombinant CB1 receptors, sequence (P21554 whole entry): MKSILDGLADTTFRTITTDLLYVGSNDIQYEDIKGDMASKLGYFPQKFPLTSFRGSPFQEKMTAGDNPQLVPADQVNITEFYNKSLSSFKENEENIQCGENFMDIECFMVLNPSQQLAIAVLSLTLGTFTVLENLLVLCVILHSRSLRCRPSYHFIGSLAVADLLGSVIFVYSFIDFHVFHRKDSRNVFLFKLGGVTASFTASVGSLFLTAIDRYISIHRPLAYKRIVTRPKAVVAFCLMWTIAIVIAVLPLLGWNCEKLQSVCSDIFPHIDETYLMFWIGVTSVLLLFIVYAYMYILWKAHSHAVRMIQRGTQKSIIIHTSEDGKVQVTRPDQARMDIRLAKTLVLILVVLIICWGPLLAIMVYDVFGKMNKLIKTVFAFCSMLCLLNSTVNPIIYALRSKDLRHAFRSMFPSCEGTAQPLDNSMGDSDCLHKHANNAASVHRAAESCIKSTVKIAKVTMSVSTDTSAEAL
human CB1 cannabinoid receptors, sequence (P21554 whole entry): as above

| Compound | pKi [1] | Time of peak (maximal) locomotor depression after injection ([2]; mice, i.p.) [min] | pEC50 [3] | Emax [3] [%] | Effect on rate of responding ([4]; THC-trained rats) | other results |
| --- | --- | --- | --- | --- | --- | --- |
| CCCCCn1nc(C(=O)NC(C(N)=O)C(C)(C)C)c2ccccc21 (stereo not drawn) [ADB-PINACA, N-[1-(aminocarbonyl)-2,2-dimethylpropyl]-1-pentyl-1H-indazole-3-carboxamide] | 9.23 | 20 | 10.62 | 99.6 |  |  |
| CCCCCc1cc(O)c2c(c1)OC(C)(C)[C@@H]1CCC(C)=C[C@@H]21 [Δ^9-THC, Δ^9-Tetrahydrocannabinol, reference compound] |  | 30 to 60 |  |  |  | ED50 Locomotor Activity (locomotor depressant effects) ([2]; mice, i.p., dose producing 1/2 maximal depression, mean with 95% confidence interval): 12.99 (2.51 to 67.21) mg/kg; ED50 Drug Discrimination (discriminative stimulus effects) ([4]; THC-trained rats, i.p., mean with 95% confidence interval): 1.15 (0.21 to 6.27) mg/kg |
| CCCCCn1cc(C(=O)c2ccc(OC)cc2)c2ccccc21 [RCS-4, (4-methoxyphenyl)(1-pentyl-1H-indol-3-yl)methanone] | 7.65 |  | 7.70 | 101 | modest depression of rate of responding | Substitution for the discriminative stimulus effects of Δ^9-THC ([4]; THC-trained rats): full substitution |
| CCCCCn1cc(C(=O)c2ccc(CC)c3ccccc23)c2ccccc21 [JWH-210, (4-ethyl-1-naphthalenyl)(1-pentyl-1H-indol-3-yl)-methanone] | 9.00 |  | 6.95 | 98.2 | modest depression of rate of responding | Mice with tremors upon handling ([2]; 8 h following 10 mg/kg i.p.): 6 of 8 |
| CCCCCn1cc(C(=O)c2ccc(C)c3ccccc23)c2ccccc21 [JWH-122, (4-methyl-1-naphthalenyl)(1-pentyl-1H-indol-3-yl)-methanone] | 8.47 |  | 8.55 | 102 |  |  |
| CCCCCn1cc(C(=O)NC(C(N)=O)C(C)(C)C)c2ccccc21 (stereo not drawn) [ADBICA, N-(1-amino-3,3-dimethyl-1-oxobutan-2-yl)-1-pentyl-1H-indole-3-carboxamide] | 8.89 | ≤ 20 | 9.42 | 97.4 |  |  |
| O=C(c1cccc2ccccc12)c1nn(CCCCCF)c2ccccc12 [THJ-2201, (1-(5-fluoropentyl)-1H-indazol-3-yl)(naphthalen-1-yl)methanone] |  |  | 9.19 | 96.6 |  |  |
| CNC(C)Cc1ccc2c(c1)OCO2 (stereo not drawn) [MDMA, 3,4-Methylenedioxy-methamphetamine] |  |  |  |  | dose-dependently depressed rate of responding | Maximum THC-appropriate responding ([4]; THC-trained rats, following 1.5 mg/kg, negative control): 11%; Substitution for the discriminative stimulus effects of Δ^9-THC ([4]; THC-trained rats): did not substitute; also recorded: failed to substitute; Rats that failed to complete the first fixed ratio ([4]; following 3 mg/kg, n=9): 6 of 9 |
